# Shown are actives, neighbours in structure and some others; about 1.9% of the full set was active somewhere.
# M4 antag: blocks acetylcholine activation of human M4 receptor. P08173. CHO-hM4 cells, ACh EC80, Fluo-8 calcium fluorescence. inhibition, % at 3 µM. 0.73% of 360,000 active. AID 624125;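 active means inhibition above its plate's cutoff, the mean inhibition of sample wells plus 3 SD, cut at about 27% in these data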;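 further: 0% = acetylcholine EC80 with DMSO and 100% = DMSO without agonist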
# Target sequence (P08173 whole entry, looked up): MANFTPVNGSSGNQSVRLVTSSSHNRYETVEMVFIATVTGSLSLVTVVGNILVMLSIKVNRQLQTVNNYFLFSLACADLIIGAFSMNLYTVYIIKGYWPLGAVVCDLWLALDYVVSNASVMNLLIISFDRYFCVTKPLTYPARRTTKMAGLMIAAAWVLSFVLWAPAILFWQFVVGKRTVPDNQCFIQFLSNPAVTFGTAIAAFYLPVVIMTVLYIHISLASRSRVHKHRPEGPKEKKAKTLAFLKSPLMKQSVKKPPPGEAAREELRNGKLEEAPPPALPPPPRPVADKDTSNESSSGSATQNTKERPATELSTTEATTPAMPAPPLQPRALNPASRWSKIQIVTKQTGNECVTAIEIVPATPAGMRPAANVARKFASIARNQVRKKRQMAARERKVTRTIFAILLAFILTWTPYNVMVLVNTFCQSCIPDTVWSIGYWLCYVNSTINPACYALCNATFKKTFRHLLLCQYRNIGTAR
# CHRM4 PAM: potentiates acetylcholine response at human M4 receptor; 0.4% of 360,000 active; AID 624126; CHO-K1 hM4/Gqi5, Fluo-8 calcium fluorescence, ACh EC20; 0% = ACh EC20, 100% = maximal ACh; activation, % at 3 µM;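 active means activation above its plate's cutoff, the mean activation of sample wells plus 3 SD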
# M5 PAM: positive allosteric modulators of human muscarinic M5 receptor | P08912 | CHO-K1 hM5, Fluo-8 calcium, ACh EC20 PAM; 0% = ACh EC20, 100% = ACh EC100 | activation, % at 3 µM | 0.3% of 360,000 active | AID 624038;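 active means activation above the run cutoff, the mean activation of all test compounds plus 3 SD, cut at about 18% in these data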
#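 Probe or stimulus: acetylcholine, EC20 level; Assay system: human M5 receptor in CHO-K1 cells; Schedule: compound preincubation 140 s before EC20 acetylcholine addition; Technique: intracellular calcium via Fluo-8 fluorescence; Dosing: single-point, 3 µM nominal; Read-out basis: percent activation from peak-over-basal fluorescence ratio, scaled EC20-to-EC100 acetylcholine; Repeats: one well per compound, no replicates.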
# M5 antag: antagonists of human muscarinic M5 receptor (CHRM5); P08912; inhibition, % at 3 µM; CHO-hM5 cells, Fluo-8 calcium fluorescence, ACh EC80; 0.59% of 360,000 active;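 active means inhibition above a per-plate cutoff, the mean of that plate's test compounds plus 3 SD, cut at about 27% in these data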;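 further: 0% = acetylcholine EC80 with DMSO and 100% = DMSO without agonist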
# CHRM5 agonist: CHRM5 agonism in calcium assay; P08912; CHO-K1 hM5 cells, Fluo-8 calcium fluorescence; 0% DMSO wells, 100% maximal acetylcholine response; activation, % at 3 µM; 0.19% of 360,000 active;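 active means activation above the run's mean over test compounds plus 3 SD, cut at about 23% in these data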;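 further: signal is peak over basal fluorescence ratio across the kinetic read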
# CHRM4 agonist: CHRM4 agonism in calcium assay; AID 624127; P08173; CHO-K1 hM4/Gqi5, Fluo-8 calcium fluorescence; vehicle 0%, full acetylcholine response 100%; 0.14% of 360,000 active; activation, % at 3 µM;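 active means activation above the run mean over all test wells plus 3 SD, cut at about 32% in these data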;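 further: peak over basal fluorescence ratio per well then scaled between controls; 0% = DMSO wells and 100% = acetylcholine at EC100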
# * marks the source's active call; other numbers are inactive results.
SMILES,M4 antag,CHRM4 PAM,M5 PAM,M5 antag,CHRM5 agonist,CHRM4 agonist
O=C(c1cccc(S(=O)(=O)N2CCCCC2)c1)N1CCN(c2ccccc2)CC1,12.2,-3.9,-6.3,21.2,-0.7,3.0
O=C1c2ccccc2S(=O)(=O)c2cc(C(=O)N(c3ccccn3)c3ccccn3)ccc21,-10.0,2.3,-18.7,-2.1,67.0*,77.2*
O=C(NCc1ccc(Cl)cc1)C(=O)NCC1OCCCN1S(=O)(=O)c1cccs1 (centres undefined),-9.4,-1.9,-12.7,16.1,-1.0,8.8
CCOC(=O)Cn1c2c(c(=N)c3ccccc31)CCC2,-14.6,12.5,18.9*,5.3,-2.4,0.4
COc1cc([N+](=O)[O-])ccc1NC(=O)Nc1ccc2c(c1)OCCO2,1.2,-4.6,22.0*,11.3,4.3,0.3
CC(CN1CCOCC1)OC(=O)C(C)(c1ccccc1)c1ccccc1 (centres undefined),-11.7,2.4,-19.9,9.3,-13.5,-0.2
CN(Cc1ccccc1)C(=O)c1cccc(NC(=O)Cc2ccc(NC(=O)C3CCCN(C(=O)C4CCCC4)C3)cc2)c1 (centres undefined),1.8,-2.7,-3.8,0.0,-2.6,0.0
COc1ccc(CNC(=O)C(=O)NCCC2CCCCN2S(=O)(=O)c2cccs2)cc1 (centres undefined),-5.5,-7.2,-3.4,10.0,0.4,6.7
CN(Cc1ccccc1)c1ccc(C(CC(N)=O)NC(=O)c2ccc(Br)cc2)cc1[N+](=O)[O-] (centres undefined),3.2,0.9,-4.0,2.4,-1.6,8.3
Cc1cc(C)c2c(n1)sc1c(N3CCCCC3)ncnc12,-8.7,23.1*,3.7,0.1,-2.0,2.5
O=c1[nH]c(C2CCN(S(=O)(=O)c3ccccc3)CC2)nc2c1nnn2Cc1ccccc1,67.0*,-27.2,3.2,-4.8,-1.2,1.9
CC(C)(C)NC(=O)C(c1cc2ccccc2o1)n1c(=O)c(-c2ccco2)nc2ccccc21 (centres undefined),3.8,2.4,-4.9,4.1,1.1,-1.9
O=C(COC(=O)/C=C/c1ccc(S(=O)(=O)N2CCOCC2)cc1)NCc1ccccc1,22.8,3.9,4.9,5.0,3.4,5.1
O=C(NCCCc1ccccc1)c1cc(COc2ccc(F)cc2Cl)on1,-5.3,-6.8,-8.6,12.8,-7.3,0.6
NC(=S)NNc1ccnc2cc(Cl)ccc12,6.9,-5.8,1.1,11.5,0.7,0.2
Cc1nc2c(nnn2Cc2ccccc2)c(=O)[nH]1,9.3,-5.5,-6.3,7.5,-0.9,0.7
Cc1sc2ncnc(N3CCCCC3)c2c1C,-5.9,7.6,-5.9,-0.1,3.6,3.0
CCCCn1c(N)c(N(CCOC)C(=O)C2CCN(S(=O)(=O)c3ccc(C)cc3C)CC2)c(=O)[nH]c1=O,1.6,23.6*,-2.1,1.4,3.1,0.9
Cc1c(CCOC(=O)C23CC4(C)CC(C)(CC(C)(C4)C2)C3)sc[n+]1CC(=O)c1ccccc1,9.5,-12.2,-16.8,15.8,-10.2,0.3
O=C(CCC1CCCN(C2C3CC4CC(C3)CC2C4)C1)NCc1ccc(F)c(F)c1 (centres undefined),40.6*,-19.5,0.4,9.7,-15.7,0.2
CC(=O)Nc1cccc(NC(=O)C2CCCN2C(=O)Nc2cccc(F)c2)c1 (centres undefined),-6.7,8.9,20.7*,-20.2,0.6,0.2
O=C(Nc1cccc(C(=O)Nc2ccc(Br)cc2)c1)c1ccccc1,17.0,-11.7,-23.9,30.8*,-2.0,19.6
O=C(NCCc1ccccc1)C(=O)c1cn(CC(=O)N2CCCC2)c2ccccc12,5.2,7.0,-9.7,27.3*,-3.1,4.7
CCOC(=O)c1c(-c2ccccc2)csc1NC(=O)/C(C#N)=C\c1ccc(O)c(OC)c1,1.4,0.8,12.0,16.8,30.8*,3.0
COc1nc(NCCO)nc(Nc2ccc([N+](=O)[O-])cc2)n1,-1.9,24.5*,-0.4,8.6,1.5,1.9
SMILES,M4 antag,CHRM4 PAM,M5 PAM,M5 antag,CHRM5 agonist,CHRM4 agonist
CC(NCc1ccc2c(c1)OCO2)C(=O)N1CCc2ccccc21 (centres undefined),-17.7,22.9*,18.1,-5.3,0.3,4.5
CCCCCc1ccc(OCCCC[n+]2ccccc2)c(CCCCC)c1,12.6,-16.9,-14.7,9.4,-10.4,-0.8
COc1ccc(C(CCNCc2ccc(OC(C)C)cc2)C(C)C)cc1 (centres undefined),23.3,-18.5,-23.5,13.2,-2.0,26.5
COC(=O)/C(=C\Nc1ccccc1N)c1ncc(C(F)(F)F)cc1Cl,-2.7,-3.9,0.2,-7.6,-7.4,-0.2
O=C(NCc1ccc2c(c1)OCO2)c1cc2ccccc2o1,6.4,4.8,30.1*,1.1,-6.1,0.1
O=C(NCCc1nccs1)C1CCC(=O)N(CCc2ccc(Cl)cc2)C1 (centres undefined),8.4,1.2,5.3,-11.2,-2.6,1.3
COC(=O)c1ccc(NC(=O)Nc2ccc([N+](=O)[O-])cc2)cc1,13.5,-8.8,-22.9,34.6*,4.5,17.6
O=P(OC1CCCCC1)(OC1CCCCC1)C(Nc1ccccc1)c1cccnc1 (centres undefined),12.3,-9.0,-18.7,30.7*,-0.3,19.5
COc1ccc(NC(=O)C(Cl)=C(Cl)Cl)cn1,-11.3,10.9,-1.2,5.9,-4.0,3.6
Cc1ccc2c(C(=O)CN3CCCCC3)c(C)[nH]c2c1,-10.5,8.2,2.4,1.9,-4.7,1.2
CCC(CO)NCC(O)COCc1ccc2c(c1)OCO2 (centres undefined),-13.4,20.1*,0.4,-0.8,-4.1,0.8
COc1cccc(NC(=O)CN(C)C(=O)c2cc(-c3ccccc3)nn2-c2ccccc2)c1,-15.3,18.1*,-3.5,4.9,-2.4,4.3
COc1cc(C(=O)Oc2cccc(Nc3ncnc4ccccc34)c2)cc(OC)c1OC,31.4*,-28.1,-15.5,29.4*,4.1,16.7
Cc1nc(CSc2ccc(Br)cc2)cs1,-8.9,-0.2,-3.6,3.3,-0.8,-1.5
O=C(NCc1ccccn1)c1ccc(OC2CCN(Cc3ccc(Cl)s3)CC2)cc1,2.4,-11.6,-2.8,3.0,-5.9,5.0
CN(C)c1ccc2nc3c(=O)[nH]c(=O)nc-3n(CC(O)C(O)C(O)CO)c2c1 (centres undefined),13.4,-12.0,0.8,1.0,11.8,47.6*
CC[N+](C)(C)CC/C=C1/c2ccccc2Sc2ccc(Cl)cc21,96.4*,-17.1,-34.9,99.3*,-20.3,0.8
O=C(COc1ccccc1Cl)Nc1ccc(N2CCN(C(=O)c3ccccc3)CC2)cc1,2.1,0.2,3.2,-13.6,3.4,1.3
Cc1ccc([C@@H]2C[C@H]3[C@@H](CN2S(=O)(=O)c2ccc(C)cc2)C(=O)C[C@@H](c2ccccc2F)N3S(=O)(=O)c2ccc(C)cc2)cc1,-13.7,0.2,0.5,-6.1,1.6,3.3
Cc1ccc(NC(=O)COC(=O)CCC(=O)c2cccs2)cc1S(=O)(=O)N1CCOCC1,31.5*,20.5,9.2,-3.0,-0.6,12.5
COCCN(C(=O)c1ccc(N2C(=O)c3ccccc3C2=O)cc1)c1c(N)n(CC(C)C)c(=O)[nH]c1=O,-2.4,0.5,-4.8,0.4,2.5,0.8
